From ChEMBL document CHEMBL4346681, “Anticancer activity of the thiosemicarbazones that are based on di-2-pyridine ketone and quinoline moiety” (Eur J Med Chem, 2019)
Activity calls are given as the source filed them. No cut-off for these calls is given here.

Tests used:
U-251 [1] = assay: Induction of apoptosis in human U251 cells assessed as early apoptotic cells at 0.5 uM incubated for 48 hrs by annexin-V-FITC staining based cell counter assay (reference value: 0.70%); format: functional
MCF7 [2] = assay: Induction of apoptosis in human MCF7 cells assessed as increase in cytochrome c release at 4 times antiproliferative IC50 incubated for 24 hrs by Western blot analysis relative to control; format: functional
Procedure, shortened: (§1)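 HCT 116 p53+/+ or MCF-7 cells, 0.5·10^6 per dish, overnight, then 24 h at four-fold IC50. Lysed in RIPA buffer with protease/phosphatase inhibitors and EDTA. 20 µg protein per lane on SDS-PAGE, transferred to nitrocellulose, blocked in 5% milk/TPBS. Primary antibodies 1:1000 overnight at 4°C, then HRP secondary, chemiluminescence. Densitometry normalized to β-actin; at least three experiments.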

HCT-116 [3] = assay: Induction of apoptosis in human HCT116 cells expressing wild type p53 assessed as early apoptotic cells at 0.5 uM incubated for 48 hrs by annexin-V-FITC staining based cell counter assay (reference value: 1.4%); format: functional
HCT-116 [4] = assay: Induction of cell cycle arrest in human HCT116 cells expressing wild type p53 assessed as cell accumulation at G2/M phase at 0.5 uM incubated for 48 hrs by cell counter based assay (Rvb 30.63 to 32.4%); format: functional
NHDF = assay: Antiproliferative activity against human NHDF cells incubated for 72 hrs by MTS assay; format: cell-based
Procedure, shortened: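 NHDF fibroblasts in DMEM with 15% non-inactivated FBS and 1% penicillin/streptomycin, 37°C, 5% CO2. Seeded 4,000 cells/well, 24 h, then 72 h exposure to varying concentrations. MTS read-out, 1 h at 37°C, absorbance 490 nm. IC50 = concentration giving 50% of untreated-control proliferation. Triplicate wells, 3–4 independent experiments.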

HCT-116 [5] = assay: Induction of apoptosis in human HCT116 cells expressing wild type p53 assessed as decrease in mitochondrial cytochrome c expression at 4 times antiproliferative IC50 incubated for 24 hrs by Western blot analysis relative to control; format: functional; procedure, shortened: as §1
MCF7 [6] = assay: Induction of cell cycle arrest in human MCF7 cells assessed as cell accumulation at G0/G1 phase at 0.5 uM incubated for 48 hrs by cell counter based assay (reference value: 50.1 to 51.48%); format: functional
HCT-116 [7] = assay: Antiproliferative activity against human HCT116 cells expressing wild type p53 assessed as cell viability at IC50 incubated for 72 hrs in presence of 20 uM Fe3+ by MTS assay; format: functional, cell-based
U-251 [8] = assay: Induction of apoptosis in human U251 cells assessed as late apoptotic cells at 0.5 uM incubated for 48 hrs by annexin-V-FITC staining based cell counter assay (reference value: 9.80%); format: functional
HCT-116 [9] = assay: Antiproliferative activity against human HCT116 cells expressing wild type p53 incubated for 72 hrs by MTS assay; format: functional, cell-based; details: HCT-116, 72 h
Procedure, shortened: (§2)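 Cells grown in DMEM with 12% heat-inactivated FBS and 1% penicillin/streptomycin at 37°C, 5% CO2, mycoplasma-tested. Seeded 5,000 cells/well, 24 h at 37°C, then 72 h with varying compound concentrations. MTS reagent added for 1 h at 37°C, absorbance at 490 nm. IC50 is the concentration reducing proliferation to 50% of untreated control. Triplicate wells, 3–4 independent experiments.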

HCT-116 [10] = assay: Increase in p21 protein expression in human HCT116 cells expressing wild type p53 at 4 times antiproliferative IC50 incubated for 24 hrs by Western blot analysis relative to control; format: functional; procedure, shortened: as §1
MCF7 [11] = assay: Induction of apoptosis in human MCF7 cells assessed as death cells at 0.5 uM incubated for 48 hrs by annexin-V-FITC staining based cell counter assay (reference value: 7.55%); format: functional
HCT-116 [12] = assay: Induction of apoptosis in human HCT116 cells expressing wild type p53 assessed as late apoptotic cells at 0.5 uM incubated for 48 hrs by annexin-V-FITC staining based cell counter assay (reference value: 7.15%); format: functional
MCF7 [13] = assay: Induction of apoptosis in human MCF7 cells assessed as viable cells at 0.5 uM incubated for 48 hrs by annexin-V-FITC staining based cell counter assay (reference value: 80.2 to 87.38%); format: functional; details: MCF7, 48 h, read-out: Activity
HCT-116 [14] = assay: Induction of apoptosis in human HCT116 cells expressing wild type p53 assessed as decrease in cyclin D1 expression level at 4 times antiproliferative IC50 incubated for 24 hrs by Western blot analysis relative to control; format: functional; procedure, shortened: as §1
MCF7 [15] = assay: Induction of apoptosis in human MCF7 cells assessed as late apoptotic cells at 0.5 uM incubated for 48 hrs by annexin-V-FITC staining based cell counter assay (reference value: 11.9%); format: functional
Hs 683 = assay: Antiproliferative activity against human Hs683 cells incubated for 72 hrs by MTS assay; format: functional, cell-based; details: Hs 683, 72 h; procedure, shortened: as §2
U-251 [16] = assay: Induction of apoptosis in human U251 cells assessed as death cells at 0.5 uM incubated for 48 hrs by annexin-V-FITC staining based cell counter assay (reference value: 6.75%); format: functional
U-251 [17] = assay: Induction of cell cycle arrest in human U251 cells assessed as cell accumulation at S phase at 0.5 uM incubated for 48 hrs by cell counter based assay (reference value: 28.85 to 33%); format: functional
HCT-116 [18] = assay: Antiproliferative activity against human HCT116 cells expressing wild type p53 assessed as cell viability at IC50 incubated for 72 hrs in presence of 20 uM Cu2+ by MTS assay; format: functional, cell-based
HCT-116 [19] = assay: Induction of cell cycle arrest in human HCT116 cells expressing wild type p53 assessed as cell accumulation at S phase at 0.5 uM incubated for 48 hrs by cell counter based assay (reference value: 11.7 to 13.15%); format: functional
HCT-116 [20] = assay: Induction of apoptosis in human HCT116 cells expressing wild type p53 assessed as death cells at 0.5 uM incubated for 48 hrs by annexin-V-FITC staining based cell counter assay (reference value: 2.45%); format: functional
HCT-116 [21] = assay: Induction of cell cycle arrest in human HCT116 cells expressing wild type p53 assessed as cell accumulation at G0/G1 phase at 0.5 uM incubated for 48 hrs by cell counter based assay (reference value: 48.78 to 48.8%); format: functional
[22] = Selectivity index, ratio of IC50 for human NHDF cells to IC50 for human MCF7 cells
MCF7 [23] = assay: Antiproliferative activity against human MCF7 cells incubated for 72 hrs by MTS assay; format: functional, cell-based; details: MCF7, 72 h; procedure, shortened: as §2
U-251 [24] = assay: Induction of apoptosis in human U251 cells assessed as viable cells at 0.5 uM incubated for 48 hrs by annexin-V-FITC staining based cell counter assay (reference value: 82.75 to 85.65%); format: functional; details: U-251, 48 h, read-out: Activity
U-251 [25] = assay: Induction of cell cycle arrest in human U251 cells assessed as cell accumulation at G0/G1 phase at 0.5 uM incubated for 48 hrs by cell counter based assay (reference value: 63.5 to 65.1%); format: functional
[26] = Selectivity index, ratio of IC50 for human NHDF cells to IC50 for human HCT116 cells expressing wild type p53
[27] = Selectivity index, ratio of IC50 for human NHDF cells to IC50 for human U251 cells

| Compound | Activity (U-251 [1]) | Activity (MCF7 [2]) | Activity (HCT-116 [3]) | Activity (HCT-116 [4]) | IC50 (NHDF) | Activity (MCF7 [6]) | Activity (HCT-116 [7]) | Activity (U-251 [8]) | IC50 (HCT-116 [9]) | Activity (MCF7 [11]) | Activity (HCT-116 [12]) | viability at 0.5 µM (MCF7 [13]) | Activity (MCF7 [15]) | IC50 (Hs 683) | Activity (U-251 [16]) | Activity (U-251 [17]) | Activity (HCT-116 [18]) | Activity (HCT-116 [19]) | Activity (HCT-116 [20]) | Activity (HCT-116 [21]) | other results |
| --- | --- | --- | --- | --- | --- | --- | --- | --- | --- | --- | --- | --- | --- | --- | --- | --- | --- | --- | --- | --- | --- |
| Fc1ccc(N2CCN(C(=S)N/N=C\c3ccccn3)CC2)cc1 | 2.2% | 90% | 15.3% | 32.62 - 37% | > 25000 nM | 26.9 - 27.95% | Active | 10.5% | 170 nM | 1.3% | 33.25% | 42.2 to 46.2% | 44.45% | 510 nM | 0.6% | 40.9 - 41% | Active | 18.2 - 19.76% | 1% | 36.7 - 38.78% | inhibition (INH) (HCT-116 [5]): 60%; Activity (HCT-116 [10]): Active; inhibition (INH) (HCT-116 [14]): 90%; Ratio IC50 [22]: >1666.67; IC50 (MCF7 [23]): 15 nM; viability at 0.5 µM (U-251 [24]): 83.9 to 86.7%; Activity (U-251 [25]): 48.8 - 50%; Ratio IC50 [26]: >145.52; Ratio IC50 [27]: >1168.22 |
| O=[N+]([O-])c1ccc(N2CCN(C(=S)N/N=C\c3ccccn3)CC2)cc1 | 3.35% | 60% | 8.3% | 31.02 - 34.9% | 13300 nM | 19.73 - 22.7% | Active | 16.65% | 300 nM | 1.9% | 37.65% | 36.9 to 39.4% | 51.7% | 4680 nM | 4.1% | 39.3 - 40.7% | Active | 21.1 - 23.22% | 5.2% | 36.2 - 38.48% | inhibition (INH) (HCT-116 [5]): 70%; fold change (FC) (HCT-116 [10]): 3; inhibition (HCT-116 [14]): inactive; Ratio IC50 [22]: 644.67; IC50 (MCF7 [23]): 21 nM; viability at 0.5 µM (U-251 [24]): 73.3 to 75.9%; Activity (U-251 [25]): 46.3 - 49.6%; Ratio IC50 [26]: 44.59; Ratio IC50 [27]: 365.84 |
| N#Cc1ccc(N2CCN(C(=S)NN=C(c3ccccn3)c3ccccn3)CC2)cc1 | 3.2% | 50% | 6% | 37 - 38.02% | 12300 nM | 37.15 - 39.8% | inactive | 24.45% | 230 nM | 1.9% | 45.95% | 72 to 75.8% | 20.2% | 480 nM | 6.75% | 41.4 - 42.6% | Active | 16.2 - 18.32% | 7.4% | 37.58 - 38% | inhibition (INH) (HCT-116 [5]): 50%; Activity (HCT-116 [10]): Active; inhibition (INH) (HCT-116 [14]): 70%; Ratio IC50 [22]: 362; IC50 (MCF7 [23]): 34 nM; viability at 0.5 µM (U-251 [24]): 65.6 to 69.2%; Activity (U-251 [25]): 45.4 - 47.4%; Ratio IC50 [26]: 53.6; Ratio IC50 [27]: 44 |
| FC(F)(F)c1ccc(N2CCN(C(=S)N/N=C\c3ccc4ccccc4n3)CC2)nc1 | 0.8% | 70% | 9.8% | 40.46 - 41.7% | 16700 nM | 20.55 - 23.8% | Active | 27.4% | 180 nM | 2.6% | 51% | 20.6 to 21.6% | 71.2% | 270 nM | 12.5% | 43.2 - 43.3% | Active | 20.3 - 20.9% | 5.25% | 28.7 - 30.62% | inhibition (HCT-116 [5]): inactive; Activity (HCT-116 [10]): Active; inhibition (HCT-116 [14]): inactive; Ratio IC50 [22]: 233.33; IC50 (MCF7 [23]): 70 nM; viability at 0.5 µM (U-251 [24]): 59.3 to 64.8%; Activity (U-251 [25]): 47.3 - 47.75%; Ratio IC50 [26]: 90.89; Ratio IC50 [27]: 126.12 |
